Results from ChEMBL document CHEMBL3407418, “Fragment-based drug discovery of 2-thiazolidinones as BRD4 inhibitors: 2. Structure-based optimization” (J Med Chem, 2015).

What was measured:
[1] = molecular target: T1, Bromodomain-containing protein 4 (Homo sapiens, UniProt O60885); experiment: Inhibition of BRD4(1) (unknown origin) incubated for 4 hrs by (+)-JQ1 fluorescent ligand based fluorescence anisotrophy
HT-29 = experiment: Growth inhibition of human HT-29 cells after 72 hrs by SRB assay; assay type: functional, cell-based; conditions: HT-29, 72 h
Summary of the method: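 HT-29 cells are grown in McCoy's 5A with 10% FBS at 37 °C, 5% CO2. DMSO stocks (0.01 mol/L) are diluted in normal saline just before use. Cells are treated in triplicate with gradient concentrations for 72 h at 37 °C.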

[2] = molecular target: Bromodomain-containing protein 2 (Homo sapiens) (UniProt P25440); experiment: Binding affinity to BRD2(1) (unknown origin) assessed as increase in protein melting temperature at 50 umol by real-time PCR system based thermal shift assay
Summary of the method: (§1)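 Bromodomain proteins in 10 mmol HEPES pH 7.5, 500 mmol NaCl at 75 μg/mL final; compound at 50 µmol final; SYPRO Orange probe at 1:1000. Four replicates per protein mixture. Melt curve read on a real-time PCR instrument, heating 25 °C to 99 °C at 1 °C/min under continuous fluorescence reading; binding taken as the rise in protein melting temperature.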

[3] = molecular target: Histone acetyltransferase p300 (Homo sapiens) (UniProt Q09472); experiment: Binding affinity to EP300 (unknown origin) assessed as increase in protein melting temperature at 50 umol by real-time PCR system based thermal shift assay; summary of the method: as §1
[4] = molecular target: SWI/SNF-related matrix-associated actin-dependent regulator of chromatin subfamily A member 4 (Homo sapiens) (UniProt P51532); experiment: Binding affinity to BRG1 (unknown origin) assessed as increase in protein melting temperature at 50 umol by real-time PCR system based thermal shift assay; summary of the method: as §1
[5] = Stability in human liver microsomes assessed as clearance at 1 uM pre-incubated for 5 mins followed by NADPH addition and measured after 5 to 30 mins post NADPH addition by LC/MS/MS method; assay type: ADME; conditions: read-out: CLH
Summary of the method: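 Human liver microsomes (0.5 mg/mL) preincubated with 1 µM compound for 5 min at 37 °C in 0.1 M phosphate pH 7.4 with 1 mmol EDTA and 5 mmol MgCl2. Started with 1 mmol NADPH; sampled at 0, 5, 10 and 30 min. Quenched with equal volume of cold acetonitrile, vortexed, and centrifuged at 10,000 × g.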

CYP3A4 [6] = molecular target: T2, CYP3A4 (Homo sapiens, UniProt P08684); experiment: Inhibition of CYP3A4 in human liver microsomes at 10 uM using midazolam substrate preincubated for 5 mins before NADPH addition and measured after 20 mins post NADPH addition; assay type: ADME; conditions: probe midazolam
Summary of the method: (§2)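 Human liver microsomes 0.2 mg/mL, 1 mmol NADPH, 100 mmol phosphate pH 7.4, probe cocktail (10 μM midazolam, 100 μM testosterone, 10 μM dextromethorphan, 20 μM diclofenac, 100 μM phenacetin, 100 μM mephenytoin), test compound 10 μM or PBS; organic solvent <1%. 5 min preincubation at 37 °C, NADPH-generating system start, 20 min reaction; inhibition from metabolite formation relative to PBS.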

CYP3A4 [7] = molecular target: T2, CYP3A4; experiment: Inhibition of CYP3A4 in human liver microsomes at 10 uM preincubated for 5 mins before NADPH addition and measured after 20 mins post NADPH addition; assay type: ADME
CYP1A2 = molecular target: T3, CYP1A2 (Homo sapiens, UniProt P05177); experiment: Inhibition of CYP1A2 in human liver microsomes at 10 uM using phenacetin substrate preincubated for 5 mins before NADPH addition and measured after 20 mins post NADPH addition; assay type: ADME; conditions: probe phenacetin; summary of the method: as §2
T3 sequence (P05177 whole entry): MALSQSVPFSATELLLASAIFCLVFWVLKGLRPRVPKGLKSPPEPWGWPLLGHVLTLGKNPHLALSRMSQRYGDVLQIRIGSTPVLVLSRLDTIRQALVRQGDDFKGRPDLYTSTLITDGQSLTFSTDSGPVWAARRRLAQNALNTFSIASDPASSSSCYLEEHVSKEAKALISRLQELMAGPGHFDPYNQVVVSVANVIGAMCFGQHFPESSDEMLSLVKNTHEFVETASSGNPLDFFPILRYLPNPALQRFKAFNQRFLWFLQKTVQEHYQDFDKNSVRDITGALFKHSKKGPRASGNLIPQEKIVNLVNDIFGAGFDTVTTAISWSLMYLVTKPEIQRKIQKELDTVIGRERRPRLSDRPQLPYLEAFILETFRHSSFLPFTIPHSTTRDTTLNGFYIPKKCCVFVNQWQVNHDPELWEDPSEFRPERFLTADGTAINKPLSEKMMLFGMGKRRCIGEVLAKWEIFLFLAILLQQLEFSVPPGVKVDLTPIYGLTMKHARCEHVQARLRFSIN

CYP2C19 = CYP2C19 (Homo sapiens, UniProt P33261); experiment: Inhibition of CYP2C19 in human liver microsomes at 10 uM using mephenytoin substrate preincubated for 5 mins before NADPH addition and measured after 20 mins post NADPH addition; assay type: ADME; conditions: probe mephenytoin; summary of the method: as §2
[8] = molecular target: T1, Bromodomain-containing protein 4
[9] = Growth inhibition of human MM1S cells after 72 hrs by CellTiter-Glo luminescent cell viability assay; conditions: MM1.S
MV4-11 = experiment: Growth inhibition of human MV4-11 cells after 72 hrs by CellTiter-Glo luminescent cell viability assay; conditions: MV4-11, 72 h

Chain of CYP2C19 (P33261 whole entry): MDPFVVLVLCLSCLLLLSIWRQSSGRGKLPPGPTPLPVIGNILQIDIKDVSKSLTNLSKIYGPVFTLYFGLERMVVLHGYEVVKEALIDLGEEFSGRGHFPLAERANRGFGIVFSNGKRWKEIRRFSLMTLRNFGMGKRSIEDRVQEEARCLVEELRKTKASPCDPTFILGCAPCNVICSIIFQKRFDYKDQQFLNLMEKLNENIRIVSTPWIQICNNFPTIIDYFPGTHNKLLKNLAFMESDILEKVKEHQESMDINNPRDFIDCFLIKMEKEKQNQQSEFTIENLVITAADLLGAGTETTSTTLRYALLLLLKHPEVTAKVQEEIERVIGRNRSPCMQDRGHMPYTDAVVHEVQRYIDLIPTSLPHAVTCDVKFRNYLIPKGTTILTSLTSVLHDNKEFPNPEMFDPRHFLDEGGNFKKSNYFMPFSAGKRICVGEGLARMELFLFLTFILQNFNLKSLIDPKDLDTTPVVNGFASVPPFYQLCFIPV
Chain of Histone acetyltransferase p300 (Homo sapiens) (Q09472 whole entry): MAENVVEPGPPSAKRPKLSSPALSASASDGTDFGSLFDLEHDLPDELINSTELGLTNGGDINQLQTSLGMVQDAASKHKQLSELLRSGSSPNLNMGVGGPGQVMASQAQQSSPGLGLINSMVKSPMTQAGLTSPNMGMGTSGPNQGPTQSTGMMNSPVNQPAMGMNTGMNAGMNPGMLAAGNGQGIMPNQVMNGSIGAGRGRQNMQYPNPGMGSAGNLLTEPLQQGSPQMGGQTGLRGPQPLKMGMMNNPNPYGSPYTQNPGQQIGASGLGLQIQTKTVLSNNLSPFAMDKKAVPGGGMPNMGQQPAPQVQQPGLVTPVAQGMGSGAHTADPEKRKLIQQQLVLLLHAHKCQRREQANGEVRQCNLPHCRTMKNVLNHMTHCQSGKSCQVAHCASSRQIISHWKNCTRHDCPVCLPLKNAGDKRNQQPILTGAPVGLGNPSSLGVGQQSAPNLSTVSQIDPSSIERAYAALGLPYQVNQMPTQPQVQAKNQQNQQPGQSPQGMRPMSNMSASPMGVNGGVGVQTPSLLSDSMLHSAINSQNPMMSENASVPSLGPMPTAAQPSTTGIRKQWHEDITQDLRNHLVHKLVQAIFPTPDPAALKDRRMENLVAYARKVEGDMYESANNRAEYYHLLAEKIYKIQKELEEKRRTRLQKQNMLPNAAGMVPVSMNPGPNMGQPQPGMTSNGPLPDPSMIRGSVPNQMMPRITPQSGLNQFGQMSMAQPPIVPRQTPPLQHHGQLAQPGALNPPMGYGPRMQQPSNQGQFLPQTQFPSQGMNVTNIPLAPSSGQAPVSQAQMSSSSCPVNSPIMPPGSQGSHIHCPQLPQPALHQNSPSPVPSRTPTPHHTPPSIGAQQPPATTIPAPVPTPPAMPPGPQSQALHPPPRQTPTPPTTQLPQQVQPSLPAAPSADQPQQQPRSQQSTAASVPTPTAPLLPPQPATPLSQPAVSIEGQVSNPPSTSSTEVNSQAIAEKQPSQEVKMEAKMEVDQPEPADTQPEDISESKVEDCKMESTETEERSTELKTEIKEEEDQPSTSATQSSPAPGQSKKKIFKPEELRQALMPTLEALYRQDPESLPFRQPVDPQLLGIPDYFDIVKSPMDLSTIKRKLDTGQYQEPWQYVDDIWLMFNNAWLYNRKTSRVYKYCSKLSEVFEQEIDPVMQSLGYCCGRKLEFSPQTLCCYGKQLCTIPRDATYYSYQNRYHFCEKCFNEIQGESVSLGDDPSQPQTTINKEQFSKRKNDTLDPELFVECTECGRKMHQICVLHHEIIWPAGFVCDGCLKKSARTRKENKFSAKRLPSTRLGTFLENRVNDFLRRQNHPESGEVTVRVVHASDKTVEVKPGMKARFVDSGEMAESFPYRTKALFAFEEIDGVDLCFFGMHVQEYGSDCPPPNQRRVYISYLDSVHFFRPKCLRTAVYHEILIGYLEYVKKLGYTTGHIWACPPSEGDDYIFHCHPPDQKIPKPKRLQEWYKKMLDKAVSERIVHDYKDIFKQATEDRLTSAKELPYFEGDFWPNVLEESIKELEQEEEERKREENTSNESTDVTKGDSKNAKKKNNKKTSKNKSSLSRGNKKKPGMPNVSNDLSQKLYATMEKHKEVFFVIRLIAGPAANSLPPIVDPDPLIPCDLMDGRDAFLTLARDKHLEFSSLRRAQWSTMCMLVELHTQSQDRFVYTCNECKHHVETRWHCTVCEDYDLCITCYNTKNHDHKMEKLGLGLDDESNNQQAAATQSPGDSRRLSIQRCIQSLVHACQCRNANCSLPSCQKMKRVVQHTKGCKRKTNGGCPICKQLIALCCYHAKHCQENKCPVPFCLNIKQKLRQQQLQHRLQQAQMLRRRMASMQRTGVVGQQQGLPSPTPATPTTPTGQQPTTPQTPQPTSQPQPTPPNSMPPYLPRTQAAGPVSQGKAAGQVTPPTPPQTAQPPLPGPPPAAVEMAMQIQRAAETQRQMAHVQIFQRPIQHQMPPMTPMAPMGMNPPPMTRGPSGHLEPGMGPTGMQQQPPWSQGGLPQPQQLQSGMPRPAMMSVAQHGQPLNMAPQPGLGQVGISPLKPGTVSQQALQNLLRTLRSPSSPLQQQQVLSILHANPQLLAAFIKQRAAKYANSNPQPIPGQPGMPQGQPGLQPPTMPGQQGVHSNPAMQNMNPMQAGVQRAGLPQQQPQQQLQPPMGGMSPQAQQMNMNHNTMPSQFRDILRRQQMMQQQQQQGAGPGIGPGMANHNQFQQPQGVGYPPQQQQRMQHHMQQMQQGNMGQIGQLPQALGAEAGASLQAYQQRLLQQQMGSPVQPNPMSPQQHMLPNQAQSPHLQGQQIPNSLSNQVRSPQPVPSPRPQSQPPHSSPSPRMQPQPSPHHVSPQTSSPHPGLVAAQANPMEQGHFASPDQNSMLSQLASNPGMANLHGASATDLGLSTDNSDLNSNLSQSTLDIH
T2 sequence (P08684 whole entry): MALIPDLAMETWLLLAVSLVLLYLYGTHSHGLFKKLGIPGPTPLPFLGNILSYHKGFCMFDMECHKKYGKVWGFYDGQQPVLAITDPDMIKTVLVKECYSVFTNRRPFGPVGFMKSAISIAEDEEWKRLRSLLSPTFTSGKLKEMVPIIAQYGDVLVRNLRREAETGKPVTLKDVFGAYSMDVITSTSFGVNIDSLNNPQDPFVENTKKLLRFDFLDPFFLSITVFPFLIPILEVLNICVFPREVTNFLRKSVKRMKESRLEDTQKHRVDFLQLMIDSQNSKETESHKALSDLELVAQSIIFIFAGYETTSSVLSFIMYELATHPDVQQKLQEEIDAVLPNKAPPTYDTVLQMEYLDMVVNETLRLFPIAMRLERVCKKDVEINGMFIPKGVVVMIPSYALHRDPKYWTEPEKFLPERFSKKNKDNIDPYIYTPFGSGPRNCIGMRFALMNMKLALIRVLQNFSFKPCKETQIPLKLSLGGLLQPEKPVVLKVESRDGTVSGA
Chain of SWI/SNF-related matrix-associated actin-dependent regulator of chromatin subfamily A member 4 (Homo sapiens) (P51532 whole entry): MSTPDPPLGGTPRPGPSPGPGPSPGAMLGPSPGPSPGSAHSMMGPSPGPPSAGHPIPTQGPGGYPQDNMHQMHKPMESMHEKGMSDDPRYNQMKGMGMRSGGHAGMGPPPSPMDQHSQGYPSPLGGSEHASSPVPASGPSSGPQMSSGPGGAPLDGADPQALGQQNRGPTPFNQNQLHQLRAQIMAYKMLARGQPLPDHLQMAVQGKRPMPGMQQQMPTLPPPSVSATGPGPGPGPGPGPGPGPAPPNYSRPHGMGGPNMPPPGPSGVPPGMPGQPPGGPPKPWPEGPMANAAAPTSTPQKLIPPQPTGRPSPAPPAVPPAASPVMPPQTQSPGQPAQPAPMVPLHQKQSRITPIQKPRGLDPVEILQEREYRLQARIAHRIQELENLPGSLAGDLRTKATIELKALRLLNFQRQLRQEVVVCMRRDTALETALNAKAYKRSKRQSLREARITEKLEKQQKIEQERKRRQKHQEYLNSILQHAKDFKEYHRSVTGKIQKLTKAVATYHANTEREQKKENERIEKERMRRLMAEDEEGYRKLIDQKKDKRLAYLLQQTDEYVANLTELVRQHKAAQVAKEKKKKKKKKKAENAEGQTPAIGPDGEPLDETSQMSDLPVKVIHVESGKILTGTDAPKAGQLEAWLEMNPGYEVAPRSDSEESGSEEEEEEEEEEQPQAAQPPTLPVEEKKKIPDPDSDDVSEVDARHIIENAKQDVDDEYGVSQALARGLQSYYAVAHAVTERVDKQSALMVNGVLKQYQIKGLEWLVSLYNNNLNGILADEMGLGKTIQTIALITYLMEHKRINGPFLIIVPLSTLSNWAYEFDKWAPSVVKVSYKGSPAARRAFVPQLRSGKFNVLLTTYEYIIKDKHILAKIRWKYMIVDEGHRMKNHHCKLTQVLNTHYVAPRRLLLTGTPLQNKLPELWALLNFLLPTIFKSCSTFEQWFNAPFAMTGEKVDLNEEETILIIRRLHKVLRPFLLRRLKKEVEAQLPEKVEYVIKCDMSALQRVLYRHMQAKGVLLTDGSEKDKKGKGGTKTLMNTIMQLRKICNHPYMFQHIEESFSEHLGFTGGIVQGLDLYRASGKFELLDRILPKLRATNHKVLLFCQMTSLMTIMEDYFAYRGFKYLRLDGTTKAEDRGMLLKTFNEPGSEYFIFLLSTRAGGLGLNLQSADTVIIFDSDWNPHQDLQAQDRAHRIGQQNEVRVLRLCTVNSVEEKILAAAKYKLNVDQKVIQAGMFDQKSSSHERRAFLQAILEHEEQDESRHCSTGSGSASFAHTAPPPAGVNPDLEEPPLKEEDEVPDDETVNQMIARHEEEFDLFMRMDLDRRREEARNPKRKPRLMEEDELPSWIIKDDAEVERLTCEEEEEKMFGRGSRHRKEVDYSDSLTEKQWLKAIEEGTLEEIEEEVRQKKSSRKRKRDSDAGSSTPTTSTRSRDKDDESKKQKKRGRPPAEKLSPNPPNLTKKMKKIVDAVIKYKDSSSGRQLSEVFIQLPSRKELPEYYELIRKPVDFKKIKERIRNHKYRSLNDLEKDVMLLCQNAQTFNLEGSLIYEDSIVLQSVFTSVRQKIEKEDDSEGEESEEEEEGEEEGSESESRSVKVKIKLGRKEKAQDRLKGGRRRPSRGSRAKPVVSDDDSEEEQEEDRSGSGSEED

Row | SMILES | IC50 [1] [µM] | IC50 (HT-29) [µM] | ΔTm [2] [°C] | ΔTm [3] [°C] | ΔTm [4] [°C] | microsomal CLint at 1 µM [5] [µL/min/mg] | inhibition at 20 min, 10 µM (CYP3A4 [6]) [%] | inhibition at 20 min, 10 µM (CYP3A4 [7]) [%] | inhibition at 20 min, 10 µM (CYP1A2) [%] | inhibition at 20 min, 10 µM (CYP2C19) [%] | ΔTm [8] [°C] | IC50 [9] [µM] | IC50 (MV4-11) [µM]
1 | COc1ccc(-c2csc(=O)[nH]2)cc1S(=O)(=O)NC1CCCC1 | 0.76 | 3.93 | 2.82 | 0.49 | 0.41 | 56 | 20 | 30 | 3 | 26 | 5.19 | 2.42 | 0.547
2 | Cc1c(N)cc(-c2csc(=O)[nH]2)cc1S(=O)(=O)NC1CCCC1 | 0.14 | 0.86 | 5.04 | 0.19 | 0.57 | 66 | 42 | 46 | 17 | 3 | 7.25 | 0.57 | 0.184
3 | Cc1ccc(-c2csc(=O)[nH]2)cc1S(=O)(=O)NC1CCCC1 | 0.22 | 3.95 | 3.47 | -0.17 | 0.69 | 128 | 62 | 68 | 52 | 45 | 6.3 | 1.9 | 0.459

Other lines, results leading:

Row | IC50 [1] [µM] | IC50 (HT-29) [µM] | ΔTm [2] [°C] | ΔTm [3] [°C] | ΔTm [4] [°C] | microsomal CLint at 1 µM [5] [µL/min/mg] | inhibition at 20 min, 10 µM (CYP3A4 [6]) [%] | inhibition at 20 min, 10 µM (CYP3A4 [7]) [%] | inhibition at 20 min, 10 µM (CYP1A2) [%] | inhibition at 20 min, 10 µM (CYP2C19) [%] | ΔTm [8] [°C] | IC50 [9] [µM] | IC50 (MV4-11) [µM] | SMILES
4 | 0.06 | 5.46 | 5.92 | -1.01 | 0.94 | 84 | 42 | 53 | 47 | 28 | 9.22 | 0.999 | 0.141 | Cc1c(Br)cc(-c2csc(=O)[nH]2)cc1S(=O)(=O)NC1CCCC1
5 | 0.06 | 5.69 | 5.63 | -0.54 | 1.03 | 74 | 14 | 21 | 29 | 32 | 8.48 | 1.05 | 0.228 | O=C(Nc1cc(-c2csc(=O)[nH]2)cc(S(=O)(=O)NC2CCCC2)c1)C1CC1
6 | 0.12 | 3.28 | 4.06 | -0.08 | 0.39 | 20 | 70 | 82 | 22 | 57 | 7.76 | 0.793 | 0.289 | Nc1ccc(-c2csc(=O)[nH]2)cc1S(=O)(=O)NC1CCCC1
